Reference: article PMC8864714 (Chemical Science, 2022)
In brackets after ≈: the same amount, converted by molar mass. Bridge positions count the residues as written; N and C are the ends. Square brackets hold non-standard residues; d marks the D form. I, II: the chains in the order shown. * marks the point of attachment. Ac6c = NC1(C(=O)O)CCCCC1; NHNH2 = NN*

Tests used:
[1] = system: panel of Gram-negative pathogens; experiment: Antibacterial testing, statements in words; format: cell-based; details: Table S2
FADDI-KP028 (MDR) = experiment: MIC antibacterial assay; format: cell-based, K. pneumoniae
Outline: (§1)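 Broth assay in 100% Mueller Hinton broth. Test compound was serially diluted from 250 to 4 μg ml−1 and mixed 1:1 by volume with a bacterial suspension of 2 × 10^6 cells per ml, then incubated 90 min at 37 °C. MIC was obtained by plotting maximal growth against concentration (Lambert and Pearson method). Run twice in duplicate; mean ± SD.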

K. pneumoniae ATCC 13883 = experiment: MIC antibacterial assay; format: cell-based, Klebsiella pneumoniae
A. baumannii ATCC 19606 = experiment: MIC antibacterial assay; format: cell-based, Acinetobacter baumannii; details: for MIC, A. baumannii 19606: 100% MHB, 90 min, 37 °C, twice in duplicate, mean ± SD
A. baumannii culture = experiment: Peptide stability in bacterial culture; format: in vitro ADME; details: 90 min incubation with A. baumannii culture
E. coli ATCC 25922 = experiment: MIC antibacterial assay; format: cell-based, Escherichia coli
[2] = system: FADDI-AB156 (colistin-resistant, rifampin-resistant & MDR, XDR); experiment: MIC antibacterial assay; format: cell-based, A. baumannii; details: for MIC, FADDI-AB156: 100% MHB, 90 min, 37 °C, twice in duplicate, mean ± SD
Outline: as §1

A. baumannii 19606 = experiment: Minimum bactericidal concentration; format: cell-based, Acinetobacter baumannii
[3] = 100% MHB, 90 min, 37 °C, twice in duplicate, mean ± SD

## Fc1c(F)c(F)c(F)c(F)c1F [Hexafluorobenzene]
[1]
  antibacterial activity of the linkers alone: no antibacterial activity

## Fc1c(F)c(F)c(-c2c(F)c(F)c(F)c(F)c2F)c(F)c1F [Decafluorobiphenyl]
[1]
  antibacterial activity of the linkers alone: no antibacterial activity

## I: H-[Ac6c]RPDKPRPYLPRPRPPRPVRC-NHNH2 / II: H-[Ac6c]RPDKPRPYLPRPRPPRPVRC-NHNH2 (disulfide I:21-II:21) [compound 2]
FADDI-KP028 (MDR); [3]
  MIC, FADDI-KP028: 111.3 ± 0.3 (21.5) μg ml^−1
K. pneumoniae ATCC 13883; [3]
  MIC, K. pneumoniae 13883: 5.1 ± 0.8 (1.0) μg ml^−1
A. baumannii ATCC 19606
  MIC, A. baumannii 19606: 30.8 ± 3.3 (5.9) μg ml^−1
A. baumannii culture
  peptide stability in A. baumannii culture (RP-HPLC trace): reduced
E. coli ATCC 25922; [3]
  MIC, E. coli 25922: 3.1 ± 0.1 (0.6) μg ml^−1
[2]
  MIC, FADDI-AB156: 59.2 ± 0.2 (11.4) μg ml^−1

## Colistin
A. baumannii ATCC 19606
  MIC, A. baumannii 19606: 0.5 ± 0.04 (0.4) μg ml^−1
[2]
  MIC, FADDI-AB156: 12.6 ± 1.6 (10.9) μg ml^−1
A. baumannii 19606; CFU assay, twice in duplicate, mean ± SD
  Bactericidal MBC, A. baumannii 19606: 0.8 ± 0.02 (0.7) μg ml^−1

## CNC(C)C1CCC(N)C(OC2C(N)CC(N)C(OC3OCC(C)(O)C(NC)C3O)C2O)O1 (centres unmarked) [Gentamicin]
FADDI-KP028 (MDR); Klebsiella pneumoniae, 1.5 h, read-out: MIC, FADDI-KP028
  MIC: > 250 µg/mL
K. pneumoniae ATCC 13883; Klebsiella pneumoniae, ATCC13883, 1.5 h, read-out: MIC, K. pneumoniae 13883
  MIC: 0.1 ± 0.05 µg/mL (≈ 0.209 µM)
A. baumannii ATCC 19606; Acinetobacter baumannii, ATCC19606, 1.5 h, read-out: MIC, A. baumannii 19606
  MIC: 2.7 ± 0.2 µg/mL (≈ 5.65 µM)
E. coli ATCC 25922; Escherichia coli, ATCC25922, 1.5 h, read-out: MIC, E. coli 25922
  MIC: 0.9 ± 0.1 µg/mL (≈ 1.88 µM)
[2]; Acinetobacter baumannii, 1.5 h, read-out: MIC, FADDI-AB156
  MIC: > 250 µg/mL
A. baumannii 19606; Acinetobacter baumannii, 19606, read-out: Bactericidal MBC, A. baumannii 19606
  MBC: 4.6 ± 0.3 µg/mL (≈ 9.63 µM)
